# OXTR potentiator – human OXTR potentiators, primary screen, fluorescence, CHO-OTR cells, Fluo-8 calcium. Fluo-8 calcium fluorescence, potentiator mode; 0% = oxytocin EC15, 100% = EC100. hit rate 0.061% among 320,000. activation, % at 3 µM. Oxytocin receptor (Homo sapiens), P30559;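 active = activation above that plate's cutoff, the mean activation of tested compounds plus 3 SD, cut at about 6.6% in these data, passing the limit was not always enough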;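 note: 100% uses oxytocin at 75 nM as the full agonist control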
#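 Assay system: CHO-OTR cells, human receptor / Also added: oxytocin at about EC15, sub-maximal agonist stimulus / Dosing: single dose, 3.0 µM nominal final compound concentration / Incubation: 6 min pre-incubation, 100 s read / Technique: Fluo-8 calcium dye fluorescence / Read-out: % activation vs EC15 and EC100 oxytocin / Benchmarks: EC15 oxytocin low, 75 nM oxytocin high / Replicates: singlicate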
# V1aR counter – agonists of human V1a receptor, primary screen, counter-screen for OXTR agonist project, fluorescence, CHO-V1R cells; Vasopressin V1a receptor (Homo sapiens), P37288; Fluo-8 calcium fluorescence, agonist mode; 0% DMSO, 100% 3 nM vasopressin; activation, % at 3 µM; hit rate 0.25% among 320,000; AID 2797, 2010;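 active = activation above the mean activation of all tested compounds plus 3 SD, per screening run, cut at about 20% in these data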;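 note: signal is peak over basal fluorescence ratio across a 100 second FLIPR read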
# Target sequence (P37288 whole entry, looked up): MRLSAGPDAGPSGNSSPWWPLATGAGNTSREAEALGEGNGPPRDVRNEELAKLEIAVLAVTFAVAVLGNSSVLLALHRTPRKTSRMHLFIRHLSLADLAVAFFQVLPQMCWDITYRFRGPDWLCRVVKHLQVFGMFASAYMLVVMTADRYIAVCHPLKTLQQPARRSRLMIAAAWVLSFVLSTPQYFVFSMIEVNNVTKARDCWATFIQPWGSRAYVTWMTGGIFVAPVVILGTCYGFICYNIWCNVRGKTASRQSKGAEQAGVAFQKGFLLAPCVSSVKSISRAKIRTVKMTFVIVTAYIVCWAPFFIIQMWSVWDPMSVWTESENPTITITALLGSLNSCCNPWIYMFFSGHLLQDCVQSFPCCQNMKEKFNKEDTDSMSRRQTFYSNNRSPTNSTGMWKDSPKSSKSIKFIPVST
# TAAR1 antag – human TAAR1 antagonists, primary screen, Fluo-8 calcium fluorescence, CHO RD-HGA16 cells | Trace amine-associated receptor 1 (Homo sapiens), Q96RJ0 | antagonist | inhibition, % at 3 µM | hit rate 1.5% among 360,000 | AID 624466, 2012;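 active = inhibition above a per-plate cutoff, the mean inhibition of test compounds on that plate plus 3 SD, cut at about 49% in these data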;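 note: 0% = DMSO plus EC80 beta-PEA response and 100% = DMSO alone without agonist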
# Target sequence (Q96RJ0 whole entry, looked up): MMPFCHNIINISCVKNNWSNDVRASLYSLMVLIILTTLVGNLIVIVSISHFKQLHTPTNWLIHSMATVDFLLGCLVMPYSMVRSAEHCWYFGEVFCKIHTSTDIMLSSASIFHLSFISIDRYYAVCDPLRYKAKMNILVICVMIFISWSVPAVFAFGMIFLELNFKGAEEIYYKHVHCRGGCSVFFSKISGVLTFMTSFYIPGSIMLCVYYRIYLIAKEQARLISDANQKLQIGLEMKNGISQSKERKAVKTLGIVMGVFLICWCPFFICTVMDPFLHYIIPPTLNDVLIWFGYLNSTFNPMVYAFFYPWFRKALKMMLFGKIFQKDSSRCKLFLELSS
#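 test system = CHO RD-HGA16 cells bearing hTAAR1 | replication = singlicate | controls = DMSO-only wells and EC80 β-PEA-stimulated wells | reagent = EC80 β-phenethylamine stimulus | read-out basis = percent inhibition of PEA-evoked calcium signal, max/basal emission ratio | schedule = seeding 17-24 h prior, 75-min 37 °C, 30-min RT dye loading | signal = kinetic Fluo-8 calcium fluorescence measurement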
# TAAR1 agonist – human TAAR1 agonists, primary screen, Fluo-8 calcium fluorescence, CHO RD-HGA16 cells | Trace amine-associated receptor 1 (Homo sapiens), Q96RJ0 | vehicle wells 0%, saturating PEA agonist 100% | activation, % at 3 µM | hit rate 0.99% among 360,000 | AID 624467, 2012;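 active = activation above the mean activation of all test compounds in the run plus 3 SD, cut at about 38% in these data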
#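 System: CHO RD-HGA16 cells carrying human TAAR1 plus Gα16; Incubation: 17-24 h seeding, 75 min 37 °C dye, 30 min RT; Measured by: Fluo-8 fluorescence, 5 s baseline then 140 s kinetic read; Control set: DMSO and PEA EC100; Replication: single well for each compound.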
# OXTR agonist – human OXTR agonists, primary screen, fluorescence, CHO-OTR cells, Fluo-8 calcium; AID 2435, 2010; activation, % at 3 µM; Fluo-8 calcium fluorescence; normalized: DMSO 0%, oxytocin 100%; hit rate 0.32% among 320,000;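 active = activation above the mean of all tested compounds plus 3 SD, cutoff set per screening run, cut at about 20% in these data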;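 note: peak over basal fluorescence ratio from a 100 s FLIPR kinetic read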
# TAAR1 nonsel count – nonselective antagonists in TAAR1 counter-screen cells, counter-screen for hTAAR1 antagonist project, cell-based, fluorescence, calcium | shares compounds with TAAR1 antag | inhibition, % at 3 µM | counterscreen cell line, antagonist mode | hit rate 77% among 2,400 | AID 651780, 2012; in the data active = inhibition above about 22%;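 note: CHO-Ga16 host cells stimulated with ATP at an EC80 level; 0% = agonist EC80 plus vehicle and 100% = vehicle without agonist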
# TAAR1 ant conf – human TAAR1 antagonists, retest of hits, confirmation, cell-based, fluorescence | inhibition, % at 3 µM | hit rate 40% among 2,400 | TAAR1-expressing cells, fluorescence antagonist read-out | AID 651785, 2012 | shares compounds with TAAR1 antag; in the data active = inhibition above about 49%;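 note: CHO-Ga16 host cells challenged with agonist PEA near its EC80; 0% = agonist at EC80 plus vehicle and 100% = vehicle with no agonist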
# Ga16 ag counter – calcium activation in Ga16-expressing cells, counter-screen for TAAR1 antagonist project, cell-based, fluorescence; agonist counterscreen; shares compounds with TAAR1 antag; activation, % at 3 µM; AID 651953, 2012; hit rate 18% among 2,400; in the data active = activation above about 12%;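 note: 0% = vehicle wells and 100% = saturating stimulus response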
# TAAR1 ag counter – TAAR1 activation by candidate antagonists – cell-based, fluorescence, counter-screen for TAAR1 antagonist project | activation, % at 3 µM | hTAAR1 cell line, agonist mode | AID 651955, 2012 | shares compounds with TAAR1 antag | hit rate 2% among 2,400; in the data active = activation above about 37%;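 note: CHO cells stably expressing TAAR1 with calcium dye readout; 0% = DMSO vehicle and 100% = full agonist response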
# An asterisk follows results filed as active; . = not tested or not shown. Rows were chosen to be rich in hits. Some 2.3% of all compounds tested hit in one or more screens of this group.
SMILES,OXTR potentiator,V1aR counter,TAAR1 antag,TAAR1 agonist,OXTR agonist,TAAR1 nonsel count,TAAR1 ant conf,Ga16 ag counter,TAAR1 ag counter
O=c1oc(C2(O)CCCCC2)cc2ccc(/C=C/c3ccc(F)cc3)cc12,-7.3,0.7,63.2*,5.4,-0.2,25.9*,24.0,3.7,3.6
O=C(CSc1nnc(-c2ccc(Cl)cc2)n1Cc1ccco1)Nc1ccc2c(c1)OCCO2,-9.3,-0.6,41.2,7.8,-1.2,.,.,.,.
Cc1c(C(=O)O)cccc1-c1ccc(/C=N/n2cnnc2)o1,-4.0,1.0,-9.5,7.4,1.3,.,.,.,.
O=[N+]([O-])c1ccc(S(=O)(=O)Nc2ccncc2)cc1,-10.5,-1.2,-13.3,7.7,-0.4,.,.,.,.
COc1ccccc1N(C)S(=O)(=O)c1ccc(C(=O)N(C)Cc2ccc(Cl)s2)cc1,-8.8,5.5,51.0*,14.5,4.0,26.8*,37.5,8.1,6.6
COc1ccccc1N1CCN(C(=O)c2oc3ccc(F)cc3c2C)CC1,-2.4,2.1,53.5*,12.2,-2.2,26.4*,50.7*,7.5,7.0
COc1cc(C#N)c(NC(=S)N2CCOCC2)cc1OC,-11.6,0.1,.,.,0.6,.,.,.,.
COc1ccc(N(CC(=O)Nc2ccc(F)cc2F)S(=O)(=O)c2c(C)nn(C)c2C)cc1,-12.1,-0.2,-16.5,-0.7,0.1,.,.,.,.
CN(C)CCCN(C(=O)c1ccc(S(=O)(=O)N(C)C2CCCCC2)cc1)c1nc2ccc(Br)cc2s1,-8.6,2.3,27.8,32.0,2.6,.,.,.,.
COc1ccc(/C=N\NC(=O)c2cc3c(ccc4ccccc43)o2)cc1O,.,.,56.9*,10.4,.,39.5*,54.6*,13.0*,11.8
COc1ccccc1N1CCN(C(=O)c2ccc(Br)o2)CC1,-3.9,-0.8,101.4*,-3.2,-1.0,9.5,15.2,11.4,15.4
COc1cc(NC(=O)c2cnc(N)s2)cc(C(=O)Nc2cccc(C(F)(F)F)c2)c1,0.2,0.4,30.3,1.4,-0.4,.,.,.,.
CCOc1cc(/C=N/NC(N)=O)cc(Br)c1OCC(=O)Nc1cccc2ccccc12,-5.1,1.3,66.3*,37.0,-0.1,30.5*,54.9*,13.8*,17.4
COc1ccc(-c2cc(NC(C)=O)c3ncc(-c4ccccc4)n3c2)c(OC)c1,.,.,67.9*,3.0,.,26.4*,31.8,7.5,4.9
CCOC(=O)N1CCN(C(=O)c2ccc(CS(=O)(=O)c3ccccc3OC)o2)CC1,-3.3,-0.7,11.0,2.9,-0.3,.,.,.,.
CCN=C1SC(C(=O)Nc2ccccc2)CC(=O)N1CC (centres undefined),-17.3,0.7,65.2*,21.0,3.6,31.0*,53.5*,9.4,10.2
Cc1ccc(S(=O)(=O)N2CCCC(C(=O)Nc3ccc(NC(=O)c4ccccn4)cc3)C2)cc1 (centres undefined),-4.2,-0.2,55.3*,14.8,0.6,32.0*,52.8*,7.8,10.8
COc1ccccc1CNC(=O)Cc1csc(NC(=O)Nc2ccccc2OC)n1,-1.9,1.0,60.5*,14.2,-1.7,31.3*,54.2*,9.2,4.5
O=C(Cc1cccc(NC(=O)C2CCCN(C(=O)C3CC3)C2)c1)Nc1ccc(C(=O)N2CCOCC2)cc1 (centres undefined),.,.,0.2,-0.1,.,.,.,.,.
C[C@H](O)[C@@H]1C(=O)N2CCc3ccc(N4CCOCC4)cc3[C@@H]2C[C@@H]1N(C)C(=O)Nc1ccccc1,.,.,-9.8,0.2,.,.,.,.,.
COc1cc(NC(=O)COC(=O)CCCC2=NS(=O)(=O)c3ccccc3N2)cc(OC)c1,1.7,-0.2,-1.0,10.8,0.2,.,.,.,.
CCN1CCCSC1=S,.,.,8.1,1.0,.,.,.,.,.
O=C(Nc1ccc2c(c1)OCO2)c1csc([C@@H]2C[C@H](O)[C@@H](CO)O2)n1,.,.,-10.1,2.9,.,.,.,.,.
CC(=O)C1=C(C)NC(=S)NC1c1ccccc1 (centres undefined),.,.,9.8,-0.6,.,.,.,.,.
CCN(CC)S(=O)(=O)c1cccc(C(=O)OCC(=O)c2ccc3c(c2)NC(=O)CO3)c1,-13.6,7.7,71.2*,19.3,18.2,42.5*,61.4*,15.3*,12.1
SMILES,OXTR potentiator,V1aR counter,TAAR1 antag,TAAR1 agonist,OXTR agonist,TAAR1 nonsel count,TAAR1 ant conf,Ga16 ag counter,TAAR1 ag counter
COc1ccc(S(=O)(=O)N2CC=C(c3ccccc3)CC2)cc1OC,.,.,13.0,1.4,.,.,.,.,.
Cc1ccc(-c2cc(NC(=O)Cc3c(C)[nH]c4ccccc34)ccc2Nc2cccnc2)cc1,.,.,-7.4,-0.6,.,.,.,.,.
Cc1nnsc1NC(=O)OCc1ccc(C(F)(F)F)cc1,-16.8,6.4,5.4,2.3,5.9,.,.,.,.
Cc1ccc(CSc2ccc3nnc(-c4ccccn4)n3n2)cc1,-2.2,1.2,60.9*,1.9,-0.5,24.6*,34.7,5.7,6.0
CCOC(=O)c1ccc(-c2ccc(/C=N/NC(=O)CN(c3ccccc3Br)S(C)(=O)=O)o2)cc1,-4.7,0.9,56.8*,4.5,-0.1,28.9*,33.2,8.0,12.1
COc1ccc(/C=N\NC(=O)c2ccc(-c3ccccc3)cc2)cc1COC(C)=O,-4.5,2.4,52.2*,1.4,-0.2,25.8*,42.8,5.5,2.7
CCN(CC(=O)Nc1ccc(NC(C)=O)cc1)Cc1c(O)ccc2cc(Br)ccc12,-4.0,0.5,5.6,4.8,3.2,.,.,.,.
CCCCS(=O)(=O)N1CCCc2nc(-c3ccc(OC)cc3)ccc21,.,.,49.4*,2.1,.,32.0*,35.5,6.3,4.9
CC(NS(=O)(=O)c1cccc(Cl)c1)C(=O)Nc1ccc(-c2nc3ccccc3s2)cc1 (centres undefined),-18.9,5.8,64.2*,24.7,3.0,36.7*,44.6,12.3*,24.5
CN(C)S(=O)(=O)c1cccc(C(=O)OCC(=O)c2ccc3c(c2)NC(=O)CO3)c1,-11.7,10.2,65.6*,33.6,11.9,27.8*,46.8,13.1*,12.5
